What was measured:
[1] = tested on: Human immunodeficiency virus 1; test: Antiviral activity against HIV1 multi PI resistant strain 4596; assay type: functional, organism-based; settings: Human immunodeficiency virus 1, 4596
Procedure, shortened: (§1)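 EC50 values come from a whole-cell cytopathic anti-viral assay, reported as the mean of at least three experiments. For line 2, the multi-PI-resistant strain 4596 carries protease mutations 82T, 84V, 10R and 63P. For line 1, the saquinavir-resistant strain SaqR carries protease mutations 48V and 90M.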

[2] = tested on: Human immunodeficiency virus 1; test: Antiviral activity against HIV1 NL4-3 in MT4 cells; assay type: functional, organism-based; settings: Human immunodeficiency virus 1, NL4-3, MT4
Procedure, shortened: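 Whole-cell cytopathic assay in MT-4 cells infected with the molecular clone HIV-1 NL4-3. EC50 is the mean of at least two experiments.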

[3] = target: Human immunodeficiency virus type 1 protease (Human immunodeficiency virus 1, UniProt Q72874); test: Inhibition of HIV aspartyl protease
Procedure, shortened: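 Assayed on purified HIV protease with a fluorescence rate readout (RFU/min). IC50 was taken from a dose–response curve. Ki came from fitting initial rates (200–600 s) to a tight-binding equation that accounts for protease concentration. Values are means of at least two experiments.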

[4] = tested on: Human immunodeficiency virus 1; test: Antiviral activity against HIV1 Saquinavir resistant strain SaqR; assay type: functional, organism-based; settings: Human immunodeficiency virus 1, SaqR; procedure, shortened: as §1

Structure (SMILES) | EC50 [1] | EC50 [2] | IC50 [3] | EC50 [4]
CC(C)CN([C@H](CO)CCCCNC(=O)[C@@H](NC(=O)c1ccccn1)C(c1ccccc1)c1ccccc1)S(=O)(=O)c1ccc(N)cc1 | 0.161 µM | 0.068 µM | 0.00046 µM | 
CC(C)CN([C@H](CO)CCCCNC(=O)[C@@H](NC(=O)N1CCOCC1)C(c1ccccc1)c1ccccc1)S(=O)(=O)c1ccc(N)cc1 |  | 0.078 µM | 0.00051 µM | 
COC(=O)N[C@@H](C(=O)NCCCC[C@@H](CO)N(CC(C)C)S(=O)(=O)c1ccc(N)cc1)C(c1ccccc1)c1ccccc1 |  | 0.85 µM | 0.013 µM | 
CC(C)CN([C@H](CO)CCCCNC(=O)[C@@H](NC(=O)c1ccncc1)C(c1ccccc1)c1ccccc1)S(=O)(=O)c1ccc(N)cc1 | 0.026 µM | 0.032 µM | 0.00065 µM | 
Cc1ncccc1C(=O)N[C@H](C(=O)NCCCC[C@@H](CO)N(CC(C)C)S(=O)(=O)c1ccc(N)cc1)C(c1ccccc1)c1ccccc1 | 0.036 µM | 0.042 µM | 0.0004 µM | 
CC(=O)N[C@H](C(=O)NCCCC[C@@H](CO)N(CC(C)C)S(=O)(=O)c1ccc(N)cc1)C(c1ccccc1)c1ccccc1 | 0.066 µM | 0.066 µM | 0.0015 µM | 
CC(C)CN([C@H](CO)CCCCNC(=O)[C@@H](N)C(c1ccccc1)c1ccccc1)S(=O)(=O)c1ccc(N)cc1 | 0.043 µM | 0.044 µM | 0.0005 µM | 
COc1cc(C(=O)N[C@@H](C(=O)NCCCC[C@@H](CO)N(CC(C)C)S(=O)(=O)c2ccc(N)cc2)C(c2ccccc2)c2ccccc2)ccc1O | 0.023 µM | 0.014 µM | 0.0005 µM | 
CC(C)CN([C@H](CO)CCCCNC(=O)[C@@H](NC(=O)c1ncccc1O)C(c1ccccc1)c1ccccc1)S(=O)(=O)c1ccc(N)cc1 | 0.186 µM | 0.153 µM | 0.0009 µM | 
CC(C)CN([C@H](CO)CCCCNC(=O)[C@@H](NC(=O)OCc1ccccn1)C(c1ccccc1)c1ccccc1)S(=O)(=O)c1ccc(N)cc1 | 0.018 µM | 0.017 µM | 0.00012 µM | 0.014 µM
COC(=O)N[C@H](Cc1cccc2ccccc12)C(=O)NCCCC[C@@H](CO)N(CC(C)C)S(=O)(=O)c1ccc(N)cc1 |  | 0.12 µM | 0.0012 µM | 
COC(=O)N[C@H](Cc1ccc2ccccc2c1)C(=O)NCCCC[C@@H](CO)N(CC(C)C)S(=O)(=O)c1ccc(N)cc1 |  | 0.258 µM | 0.0012 µM | 
COC(=O)N[C@H](Cc1ccccc1-c1ccccc1)C(=O)NCCCC[C@@H](CO)N(CC(C)C)S(=O)(=O)c1ccc(N)cc1 |  | 0.2 µM | 0.000521 µM | 
COC(=O)N[C@H](Cc1ccccc1)C(=O)NCCCC[C@@H](CO)N(CC(C)C)S(=O)(=O)c1ccc(N)cc1 |  | 2 µM | 0.012 µM | 
COC(=O)N[C@@H](C(=O)NCCCC[C@@H](CO)N(CC(C)C)S(=O)(=O)c1ccc(N)cc1)c1ccccc1 |  |  | > 0.3 µM | 
COC(=O)N[C@H](CCc1ccccc1)C(=O)NCCCC[C@@H](CO)N(CC(C)C)S(=O)(=O)c1ccc(N)cc1 |  | 9 µM | 0.04 µM | 
COC(=O)N(C)[C@H](Cc1ccccc1)C(=O)NCCCC[C@@H](CO)N(CC(C)C)S(=O)(=O)c1ccc(N)cc1 |  | 1 µM | 0.0065 µM | 
CC(C)CN([C@H](CO)CCCCNC(=O)[C@@H](NC(=O)c1cccnc1)C(c1ccccc1)c1ccccc1)S(=O)(=O)c1ccc(N)cc1 | 0.025 µM | 0.039 µM | 0.00068 µM | 

Structure (SMILES) | EC50 [1] | EC50 [2] | IC50 [3] | EC50 [4]
CC(C)CN([C@H](CO)CCCCNC(=O)[C@@H](NC(=O)OCc1cccnc1)C(c1ccccc1)c1ccccc1)S(=O)(=O)c1ccc(N)cc1 | 0.018 µM | 0.018 µM | 0.00048 µM | 
COC(=O)N[C@@H](C(=O)NCCCC[C@H](CO)N(CC(C)C)S(=O)(=O)c1ccc(N)cc1)C(c1ccccc1)c1ccccc1 |  | > 100 µM | > 0.3 µM | 
CC(C)CN([C@H](CO)CCCCNC(=O)[C@@H](NC(=O)Cc1cccnc1)C(c1ccccc1)c1ccccc1)S(=O)(=O)c1ccc(N)cc1 | 0.128 µM | 0.194 µM | 0.00024 µM | 
CC(C)CN([C@H](CO)CCCCNC(=O)[C@@H](NC(=O)c1cccc(O)c1)C(c1ccccc1)c1ccccc1)S(=O)(=O)c1ccc(N)cc1 | 0.03 µM | 0.064 µM | 0.0004 µM | 
CC(C)CN([C@H](CO)CCCCNC(=O)[C@@H](NC(=O)c1ccc(O)c([N+](=O)[O-])c1)C(c1ccccc1)c1ccccc1)S(=O)(=O)c1ccc(N)cc1 | 0.035 µM | 0.055 µM | 0.00056 µM | 
COC(=O)N[C@H](C(=O)NCCCC[C@H](CO)N(CC(C)C)S(=O)(=O)c1ccc(N)cc1)C(c1ccccc1)c1ccccc1 |  | 3 µM | 0.025 µM | 
CC(C)CN([C@H](CO)CCCCNC(=O)[C@@H](NC(=O)C1CC1)C(c1ccccc1)c1ccccc1)S(=O)(=O)c1ccc(N)cc1 | 0.046 µM | 0.025 µM | 0.00043 µM | 0.017 µM
CC(C)CN([C@H](CO)CCCCNC(=O)[C@@H](NC(=O)N(C)C)C(c1ccccc1)c1ccccc1)S(=O)(=O)c1ccc(N)cc1 | 0.056 µM | 0.062 µM | 0.00044 µM | 
CC(C)CN([C@H](CO)CCCCNC(=O)[C@@H](NC(=O)c1cnccc1O)C(c1ccccc1)c1ccccc1)S(=O)(=O)c1ccc(N)cc1 |  |  | 0.0005 µM | 
CC(C)CN([C@H](CO)CCCCNC(=O)[C@@H](NC(=O)C1CCCCC1)C(c1ccccc1)c1ccccc1)S(=O)(=O)c1ccc(N)cc1 | 0.186 µM | 0.093 µM | < 0.0038 µM | 
CC(C)CN([C@H](CO)CCCCNC(=O)[C@@H](NC(=O)c1ccc[nH]1)C(c1ccccc1)c1ccccc1)S(=O)(=O)c1ccc(N)cc1 | 0.051 µM | 0.034 µM | 0.00043 µM | 
CC(C)CN([C@H](CO)CCCCNC(=O)[C@@H](NC(=O)c1ccc([N+](=O)[O-])c(O)c1)C(c1ccccc1)c1ccccc1)S(=O)(=O)c1ccc(N)cc1 | 0.01 µM | 0.016 µM | 0.00033 µM | 
CC(C)CN([C@H](CO)CCCCNC(=O)[C@@H](NC(=O)OCc1ccncc1)C(c1ccccc1)c1ccccc1)S(=O)(=O)c1ccc(N)cc1 | 0.013 µM | 0.02 µM | 0.00039 µM | 0.004 µM
CC(C)CN([C@H](CO)CCCCNC(=O)[C@@H](NC(=O)c1ccccc1O)C(c1ccccc1)c1ccccc1)S(=O)(=O)c1ccc(N)cc1 | 0.134 µM | 0.064 µM | 0.00063 µM | 
CC(C)CN([C@H](CO)CCCCNC(=O)[C@@H](NC(=O)c1ccc(O)cc1)C(c1ccccc1)c1ccccc1)S(=O)(=O)c1ccc(N)cc1 | 0.034 µM | 0.088 µM | 0.00053 µM | 
CC(C)CN([C@H](CO)CCCCNC(=O)[C@@H](NC(=O)OC(C)(C)C)C(c1ccccc1)c1ccccc1)S(=O)(=O)c1ccc(N)cc1 | 0.29 µM | 0.041 µM | 0.0004 µM | 
COC(=O)N[C@H](C(=O)NCCCC[C@@H](CO)N(CC(C)C)S(=O)(=O)c1ccc(N)cc1)C(c1ccccc1)c1ccccc1 [PPL-100] | 0.038 µM |  | 0.0005 µM | 0.019 µM

— ChEMBL document CHEMBL1138097, “Lysine sulfonamides as novel HIV-protease inhibitors: Nepsilon-acyl aromatic alpha-amino acids” (Bioorg Med Chem Lett, 2006)
